Experimental data taken from ChEMBL document CHEMBL1138258, “Optimizing cell permeation of an antibiotic resistance inhibitor for improved efficacy” (J Med Chem, 2007).

How the values were obtained:
Escherichia coli = assay: Antibacterial activity against Escherichia coli K12 JM109 overexpressing beta-lactamase; type: functional
How it was run: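 Broth microdilution in Mueller Hinton broth against E. coli K12 JM109 overexpressing AmpC from a heat-sensitive pOGO plasmid. Ampicillin MIC determined with and without boronic acids; final inoculum 5 × 10^5 CFU/mL; DMSO below 5%.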

[1] = Dissociation constant, pKa of the compound; type: physicochemical
How it was run: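 UV spectrophotometric determination on 10^-4 M aqueous solutions, by two methods. First, spectra were recorded at pH between 2 and 12 with ionic strength fixed at 0.01. Second, solutions at pH 2 (0.5 N HCl) were titrated with 0.5 N NaOH up to pH 12. pKa was derived with the Henderson-Hasselbalch equation and absorption-spectra extrapolation.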

Structure (SMILES) | pKa [1] | MIC (Escherichia coli)
O=CN(C=O)Cc1ccc2sc(B(O)O)cc2c1 | 6.39 | 92 µM
O=[N+]([O-])c1cccc(NCc2ccc3sc(B(O)O)cc3c2)c1 | 6.39 | 78 µM
CC(=O)c1ccc(NCc2ccc3sc(B(O)O)cc3c2)cc1 | 6.39 | 314 µM
O=C(O)CNCc1ccc2sc(B(O)O)cc2c1 | 6.39 | 92 µM
Nn1cn[n+](Cc2ccc3sc(B(O)O)cc3c2)c1 | 6.39 | 117 µM
OB(O)c1cc2cc(CSc3ccccc3)ccc2s1 | 6.39 | 84 µM
OB(O)c1cc2cc(COCc3ccccc3)ccc2s1 | 6.39 | –
Cc1ccc2sc(B(O)O)cc2c1 | 6.39 | 117 µM
OB(O)c1cc2ccccc2s1 | 6.39 | 359 µM
OB(O)c1cc2cc(Cn3ccnc3)ccc2s1 | 6.39 | 94 µM
OCc1ccc2sc(B(O)O)cc2c1 | 6.39 | –
OB(O)c1cc2cc(CNc3ccc(Cl)c(Cl)c3)ccc2s1 | 6.39 | 147 µM
OB(O)c1cc2cc(CN3CCNCC3)ccc2s1 | 6.39 | –
CC1(C)S[C@@H]2[C@H](NC(=O)[C@H](N)c3ccccc3)C(=O)N2[C@H]1C(=O)O [AMPICILLIN] | – | 512 µg/mL

Second part, led by results:

pKa [1] | Structure (SMILES) | MIC (Escherichia coli)
6.39 | OCCN(CCO)Cc1ccc2sc(B(O)O)cc2c1 | –
6.6 | O=CNCc1ccc2sc(B(O)O)cc2c1 | –
6.39 | OB(O)c1cc2cc(CNc3ccc(C(O)(C(F)(F)F)C(F)(F)F)cc3)ccc2s1 | –
6.39 | OB(O)c1cccc(NCc2ccc3sc(B(O)O)cc3c2)c1 | –
6.39 | O=C(O)c1cccc(NCc2ccc3sc(B(O)O)cc3c2)c1 | –
6.39 | OB(O)c1cc2cc(COc3ccc(Cl)c(Cl)c3)ccc2s1 | –
6.39 | OB(O)c1cc2cc(CNc3ccc(N4CCOCC4)cc3)ccc2s1 | –
6.39 | OB(O)c1cc2cc(COc3ccccc3)ccc2s1 | –
6.39 | COc1ccc(NCc2ccc3sc(B(O)O)cc3c2)cc1OC | –
6.39 | OB(O)c1cc2cc(CBr)ccc2s1 | –
